Measurements reported in PubChem BioAssay AID652255 (Vanderbilt Specialized Chemistry Center, 2013).
Calls of active or inactive are those of the source. No rule for the calls is given here.

Biological target: Proteinase-activated receptor 1 (Homo sapiens) (UniProt P25116)
Assay: inhibition of PAR1-AP platelet activation – cell-based, CRC, P-selectin flow cytometry, selectivity assay for PAR4 antagonist project, dose response (AID 652255)
Conditions: Washed human platelets
Procedure, shortened: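 Assay system: Antibody-labelled washed platelets. Reagent: PAR1 activating peptide (PAR1-AP) as agonist. Dosing: antagonist exposure with 0.5% DMSO final. Schedule: 5 min label, 5 min compound, 10 min agonist. Signal: flow cytometry fluorescence intensity, 100,000 platelet-gated events, paraformaldehyde-fixed. Control set: vehicle (DMSO) control.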

Proteinase-activated receptor 1 (Homo sapiens), sequence (P25116 whole entry, looked up): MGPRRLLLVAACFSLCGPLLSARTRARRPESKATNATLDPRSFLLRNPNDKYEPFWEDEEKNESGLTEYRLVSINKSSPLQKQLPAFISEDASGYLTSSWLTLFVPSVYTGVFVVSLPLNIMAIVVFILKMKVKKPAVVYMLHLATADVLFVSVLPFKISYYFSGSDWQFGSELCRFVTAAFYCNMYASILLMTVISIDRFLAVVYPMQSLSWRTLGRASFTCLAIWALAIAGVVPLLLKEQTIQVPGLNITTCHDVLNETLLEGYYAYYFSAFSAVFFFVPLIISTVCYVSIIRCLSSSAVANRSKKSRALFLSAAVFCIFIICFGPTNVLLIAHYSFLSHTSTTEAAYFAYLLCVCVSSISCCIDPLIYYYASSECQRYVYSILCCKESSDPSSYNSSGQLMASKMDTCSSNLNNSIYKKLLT

max inhibition (stronger effect = higher value) [%]	IC50	SMILES
57.1	–	COc1ccc(COc2ccc(C(=O)NCCC(C)(C)C)cc2)cc1
–	inactive	CCCOCc1c(-c2ccccc2)c2cc([N+](=O)[O-])ccc2n1C
